The results in this text go back to ChEMBL document CHEMBL4513216, “Probing the Open Global Health Chemical Diversity Library for Multistage-Active Starting Points for Next-Generation Antimalarials” (ACS Infect Dis, 2020).

This data set in a line: Toxicity liver stage against HepG2, at 10uM. Type of data set: cell-based. Further details: test concentration 10 uM, cell line HepG2-A16-CD81EGFP. The settings on record: human, HepG2-A16-CD81EGFP cells; read-out: INHIBITION
Summed up:
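Uninfected HepG2-A16-CD81EGFP cells, 3 × 10^3 per well, 1536-well, plated on prespotted compound at 10 μM final, parasite-free screening media added to match infected plates; puromycin 10 μM positive, DMSO 0.5% negative; run in parallel with 48 h PbLuc assay at 37 °C, 5% CO2; viability by CellTiter-Glo luminescence, normalized to controls.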
As for `CC[C@H]1CN2CC[C@H]1C[C@@H]2CNC(=O)Nc1cc(OC)cc(OC)c1`, the cytotoxicity at 10 µM was 3.39%.

As to `CCN1CC(CN2CCOCC2)Oc2ncccc2C1=O` (configuration not stated), the cytotoxicity at 10 µM is -1.1%.

For the compound `COc1cc(C2CC(=O)Oc3cc(C)[nH]c(=O)c32)ccc1O` (configuration not stated), the cytotoxicity at 10 µM was -8.64%.

For `CC(=O)CSc1sc2c(O)cc(=O)[nH]c2c1C(N)=O`, the cytotoxicity at 10 µM is -3.48%.

For the compound `COCCNC(=O)c1ccc2ccc(N(C)CC3CC3)n2c1`, the cytotoxicity at 10 µM came out at 0.375%.

Turning to `CN(C)C(=O)CNC(=O)c1cc2c(s1)CCN2S(C)(=O)=O`, the cytotoxicity at 10 µM came out at 0.793%.

As for `O=C(NCc1cccnc1)c1nc2c(s1)CCCN2c1ncccn1`, the cytotoxicity at 10 µM is 8.44%.

For the compound `COCCN1C(=O)C[C@H]2[C@H]1CCN2C(=O)c1ccc[nH]1`, the cytotoxicity at 10 µM amounted to 5.89%.

In the case of `COCC1CN(C(=O)Cc2cccs2)Cc2nnn(C)c21` (configuration not stated), the cytotoxicity at 10 µM worked out at 4.99%.

`c1cncc(N2CCOC3(CCCN(c4nncs4)C3)C2)c1` (configuration not stated): the cytotoxicity at 10 µM was 6.56%.

`Cc1ncsc1C(=O)N1CCc2nnc(C3CCCCN3C)n2CC1` (configuration not stated): the cytotoxicity at 10 µM worked out at 3.3%.

For `CC1(c2[nH]ncc2C(N)=O)CCN(c2ncccn2)CC1`, the cytotoxicity at 10 µM amounted to 0.462%.

With `OCC(CO)N1CCCC(Cc2cnc(Nc3ccccn3)cn2)C1` (configuration not stated), the cytotoxicity at 10 µM is -5.97%.

On to `COCCC(=O)N1Cc2ccccc2OC2(CCOCC2)C1`, for which the cytotoxicity at 10 µM was -2.53%.

On to `O=C(Cc1cccs1)N1CCCCC1c1ccn2ccnc2n1` (configuration not stated), for which the cytotoxicity at 10 µM is -6.58%.

`CC(C)(N)C(=O)N1CCCC1c1cncc(Oc2ccccc2)n1` (configuration not stated): the cytotoxicity at 10 µM is -6.02%.

`Cc1cccc(CC2COCCN(Cc3nccn3C)C2)n1` (configuration not stated): the cytotoxicity at 10 µM was 1.61%.

As for `CN1CCC(c2cc(C(F)(F)F)n3ccnc3n2)CC1`, the cytotoxicity at 10 µM was -9.6%.

As for `CCS(=O)(=O)N1CCC(c2cc3n(n2)[C@@H](C(F)(F)F)C[C@@H](C)N3)CC1`, the cytotoxicity at 10 µM was found to be 0.436%.

Regarding `O=C(Cc1c[nH]c2ncccc12)NCC(O)c1ccccc1F` (configuration not stated), the cytotoxicity at 10 µM was -3.43%.

In the case of `O=C(NCCc1cc(F)ccc1F)NC(CO)c1ccccc1` (configuration not stated), the cytotoxicity at 10 µM came to 8.78%.

On to `COC(=O)c1oc(CNC(C)(C)c2ccc3c(c2)OCO3)cc1C`, for which the cytotoxicity at 10 µM worked out at 4.47%.

With `CCCNC(=O)NCc1nc(C)c(C)o1`, the cytotoxicity at 10 µM was 5.19%.

Take `CC1CN(C(=O)C2(c3ccc(F)cc3F)CCOCC2)CCO1` (configuration not stated): the cytotoxicity at 10 µM was -4.84%.

As for `O=C(NCCC1CCN(CC(F)(F)F)CC1)C1CCCO1` (configuration not stated), the cytotoxicity at 10 µM stood at 5.48%.

Take `CCNC(=O)C1CCCN(c2ccc(C#N)cc2C(F)(F)F)C1` (configuration not stated): the cytotoxicity at 10 µM amounted to 1.28%.

For `CCSc1cncc(N2CCC(NC(=O)C3CCCCC3)CC2)n1`, the cytotoxicity at 10 µM is 16.8%.

Regarding `Cc1ccccc1CN1CCC(NCC2CNc3ccnn3C2)CC1` (configuration not stated), the cytotoxicity at 10 µM was determined as 0.0194%.

Turning to `N#Cc1ccc(CNC(=O)NC2CCN(CC(F)F)CC2)cc1`, the cytotoxicity at 10 µM is -6.96%.

Take `Cc1cc(C)n(C2CCCN(C(=O)c3cccc4[nH]ncc34)C2)n1` (configuration not stated): the cytotoxicity at 10 µM came out at 6.22%.

On to `Cc1cc(C2CCC2)nc(N2CCC3(CC2)OCCCC3O)n1` (configuration not stated), for which the cytotoxicity at 10 µM was found to be 4.28%.

Consider `Cc1ccc(C2(O)CCN(Cc3nc(C)n4ccccc34)CC2)nc1`, for which the cytotoxicity at 10 µM was 3.43%.

With `Cc1ccsc1C(=O)N1CCC(c2nccn2Cc2ccncc2)CC1`, the cytotoxicity at 10 µM was determined as 0.535%.

As for `Cn1ccnc1CN1C[C@@H](CN2CCCCC2)[C@@H](CO)C1`, the cytotoxicity at 10 µM came to 11.7%.

On to `CCc1nccc(CN2CCCC(c3nn(C)c(=O)n3CC)C2)n1` (configuration not stated), for which the cytotoxicity at 10 µM was -3.69%.

With `CN(Cc1ccccc1)C1(C(=O)O)Cc2ccccc2C1`, the cytotoxicity at 10 µM was determined as 1.04%.

In the case of `CC(Cn1cncn1)NCc1nncn1C1CCCCC1` (configuration not stated), the cytotoxicity at 10 µM is -10.4%.

Turning to `CCCSc1ncc(Cl)c(C(=O)NC(CCSC)C(=O)O)n1` (configuration not stated), the cytotoxicity at 10 µM is -6.44%.

Turning to `Cc1cc(-n2cnnn2)n2ncnc2n1`, the cytotoxicity at 10 µM is -5.66%.

For `CCn1ncc(NC(=O)c2cc(C3CC3)nc3c2c(C)nn3C)c1C`, the cytotoxicity at 10 µM is -3.32%.

Turning to `CCOC1CCN(C(=O)CN(C)c2cnccn2)CC1`, the cytotoxicity at 10 µM was -6.07%.

With `N#Cc1cccc(CNC(=O)Nc2cccnc2N2CCCC2)c1`, the cytotoxicity at 10 µM is -15.5%.

In the case of `Cc1nc(C)n(C2CCCN(C(=O)Cc3csc(C(C)C)n3)C2)n1` (configuration not stated), the cytotoxicity at 10 µM is -15.8%.

Turning to `COC(=O)C(NC(=O)COC1CCCC1)c1cc(F)ccc1F` (configuration not stated), the cytotoxicity at 10 µM is -9.06%.

For the compound `COCCCNC(=O)CN(C)C(=O)c1cc(C)ccc1N(C)C(C)C`, the cytotoxicity at 10 µM was -4.84%.

On to `Cc1cnn(CC2CN(Cc3nccn3C)CCO2)c1` (configuration not stated), for which the cytotoxicity at 10 µM is -2.06%.

For the compound `CC(=O)Nc1nc(CN2CCn3c(nnc3C3CC3)C2)cs1`, the cytotoxicity at 10 µM was -7.91%.

For `Cc1nnc(CN2CCC(N(C)Cc3nnc(C4CC4)n3C)C2)o1` (configuration not stated), the cytotoxicity at 10 µM was -5.36%.

In the case of `CC(C(=O)N1CCCN(c2ccc(C#N)cc2)CC1)n1ccnc1` (configuration not stated), the cytotoxicity at 10 µM is -9.75%.

Regarding `COc1c(CNCc2ccc(N(C)C)nc2)c(C(C)C)nn1C`, the cytotoxicity at 10 µM is -9.75%.

With `Cc1cc(C)c(CNC(=O)NCCOc2ccc3c(c2)CCC3)c(=O)[nH]1`, the cytotoxicity at 10 µM is -23.3%.

Take `CC(C)c1ccc(C(C)NC(=O)N2CCC(n3cncn3)CC2)cc1` (configuration not stated): the cytotoxicity at 10 µM was -6.18%.

In the case of `Cc1nc(CSCCC(=O)NCc2cccnc2N(C)C)cs1`, the cytotoxicity at 10 µM is -9.19%.

On to `Cc1cc(C)n(C2CN(CC(O)COc3ccc(F)cc3)C2)n1` (configuration not stated), for which the cytotoxicity at 10 µM is -10.5%.

For `Cc1nnc2n1CCN(C(=O)COCCOc1ccccc1)C2`, the cytotoxicity at 10 µM was determined as 0.529%.

For `CCN(Cc1cccc(Cl)c1)Cn1nc(C)c2c(C)onc2c1=O`, the cytotoxicity at 10 µM was -13%.

For the compound `O=C(c1ccc(-n2cccn2)nc1)N1CCCN(c2cccnn2)CC1`, the cytotoxicity at 10 µM worked out at 0.65%.

Turning to `O=C(NCCNc1ccc(C(F)(F)F)cn1)c1cncc(Br)c1`, the cytotoxicity at 10 µM stood at 2.24%.

For `O=C(CCc1nccs1)N1CCN(c2ncccn2)CC1`, the cytotoxicity at 10 µM is -0.313%.

`C[C@@H](NC(=O)c1cnccn1)c1c(-c2ccc(Cl)cc2)noc1C(=O)O`: the cytotoxicity at 10 µM was 4.26%.

As to `Cc1ccc2c(n1)N(C)CCN(CCN1CCCC1)C2`, the cytotoxicity at 10 µM was -8.84%.

`COCC1c2c(cnn2C)CCN1Cc1cccc(C)c1` (configuration not stated): the cytotoxicity at 10 µM turned out to be 0.951%.

As to `c1cnn(CCCO[C@@H]2CC[C@H]3[C@H]2OCCN3CC2CCOCC2)c1`, the cytotoxicity at 10 µM was determined as 7.77%.

Turning to `COCCN1CCCC12CCN(Cc1cccnc1OC)CC2`, the cytotoxicity at 10 µM turned out to be 15.4%.

As for `CN1Cc2cnn(CC3CCCC3)c2C(COCC2CC2)C1` (configuration not stated), the cytotoxicity at 10 µM was -1.6%.

As to `c1cncc(O[C@H]2CC[C@H]3[C@H]2OCCN3C2CCC2)c1`, the cytotoxicity at 10 µM was -6.69%.

As for `Cc1cc(CCC(=O)N(C)C)nc(C2CCCCN2)n1` (configuration not stated), the cytotoxicity at 10 µM is -2.39%.

As for `Cn1cc(N2CCC3(CCN(Cc4nccs4)C3)C2=O)cn1` (configuration not stated), the cytotoxicity at 10 µM worked out at 3.76%.

With `Cc1noc(C)c1CN1CCc2ncc(Cn3cccn3)n2CC1`, the cytotoxicity at 10 µM turned out to be 2.65%.

As to `COCCN1CCC2(CC1)CN(C(=O)N(C)C)c1ccc(C)cc12`, the cytotoxicity at 10 µM came to 7.74%.

On to `Cc1noc(C)c1CN1C[C@@H]2C[C@H](C(=O)NCC3CC3)N(C)[C@@H]2C1`, for which the cytotoxicity at 10 µM is -1.24%.

`CC(C)[C@H](N)CC(=O)Nc1nc(-c2cnc(N3CCOCC3)nc2)cs1`: the cytotoxicity at 10 µM was -9.8%.
